Active and inactive are the calls of the source. The calls are words filed in the database; no cut-off is given here.
Assays:
HT-29 [1] = assay: Cytotoxicity against human HT-29 cells after 72 hrs by MTT assay; assay type: functional, cell-based; details: HT-29, 72 h
Method in brief: (§1)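 Cells seeded at 10^4/well, exposed 24 h later to graded concentrations (0.01–100 µM) for 72 h at 37°C; MTT 0.5 mg/ml for 2 h, formazan dissolved in DMSO, absorbance at 570 nm. […] Colon lines in DMEM, breast lines in RPMI, both with 10% FCS.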

[2] = Cytotoxicity against human HCT116 cells after 72 hrs by MTT assay; assay type: functional, cell-based; details: HCT-116, 72 h; method in brief: as §1
SW-620 = assay: Cytotoxicity against human SW620 cells after 72 hrs by MTT assay; assay type: functional, cell-based; details: SW-620, 72 h; method in brief: as §1
MCF7 = assay: Cytotoxicity against human MCF7 cells after 72 hrs by MTT assay; assay type: functional, cell-based; details: MCF7, 72 h; method in brief: as §1
MDA-MB-231 = assay: Cytotoxicity against human MDA-MB-231 cells after 72 hrs by MTT assay; assay type: functional, cell-based; details: MDA-MB-231, 72 h; method in brief: as §1
HT-29 [3] = assay: Growth inhibition of human HT-29 cells at cytotoxic IC50 level after 3 days by trypan blue dye exclusion assay; assay type: functional
Method in brief: (§2)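 HT29 cells treated 48 h after seeding, dosed daily with daily medium change over three days; drug diluted in DMSO, controls 0.1% (v/v) DMSO. Cells trypsinized, mixed 1:1 with 0.04% trypan blue, live cells counted by hematimeter. Reported as mitotic index (treated/DMSO count); triplicates from two independent experiments.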

HT-29 [4] = assay: Induction of cell cycle arrest in human HT-29 cells assessed as accumulation at subG1 phase at 0.5 to 10 uM by propidium iodide staining based flow cytometry; assay type: functional
HT-29 [5] = assay: Induction of cell cycle arrest in human HT-29 cells assessed as increase in accumulation at S phase at 0.5 to 10 uM by propidium iodide staining based flow cytometry; assay type: functional
HT-29 [6] = assay: Growth inhibition of human HT-29 cells at 10 uM after 3 days by trypan blue dye exclusion assay; assay type: functional; details: HT-29, 72 h, read-out: GI; method in brief: as §2
HT-29 [7] = assay: Induction of cell cycle arrest in human HT-29 cells assessed as increase in accumulation at G0/G1 phase at 0.5 to 10 uM by propidium iodide staining based flow cytometry; assay type: functional
HT-29 [8] = assay: Growth inhibition of human HT-29 cells at 0.5 to 10 uM after 3 days by trypan blue dye exclusion assay; assay type: functional; method in brief: as §2

Row | Compound | IC50 (HT-29 [1]) [µM] | IC50 [2] [µM] | IC50 (SW-620) [µM] | IC50 (MCF7) [µM] | IC50 (MDA-MB-231) [µM] | growth inhibition (GI) (HT-29 [3]) [%] | Activity (HT-29 [4]) | Activity (HT-29 [5]) | inhibition of growth at 10 µM (HT-29 [6]) [%] | Activity (HT-29 [7]) | growth inhibition (GI) (HT-29 [8]) [%]
1 | O=C1N/C(=N/c2nc(-c3ccc(Cl)cc3)cs2)S/C1=C\c1ccc(F)cc1 | 2.9 | 7.5 | > 50 | > 50 | > 50 | – | – | – | – | – | –
2 | O=C1N/C(=N/c2csc(-c3ccc(Cl)cc3)c2)S/C1=C\c1ccc2ccccc2c1 | 3.7 | 3 | > 50 | 1.2 | 1.8 | 50 | – | – | – | – | –
3 | COc1ccc(-c2cc(/N=C3/NC(=O)CS3)cs2)cc1 | > 50 | > 50 | > 50 | > 50 | > 50 | – | – | – | – | – | –
4 | Cc1ccc(N2C(=O)CS/C2=N\c2csc(-c3ccc(Cl)cc3)c2)cc1 | 28.9 | – | > 50 | > 50 | – | – | – | – | – | – | –
5 | O=C1CS/C(=N\c2csc(-c3ccc(Cl)cc3)c2)N1c1ccccc1 | 41.4 | – | – | > 50 | – | – | – | – | – | – | –
6 | O=C1N/C(=N/c2csc(-c3ccc(Cl)cc3)c2)S/C1=C\c1ccc(Br)cc1 | 2 | 3.3 | 0.7 | 2.5 | 3.5 | 25 | inactive | Active | – | – | –
7 | CN(C)c1ccc(N2C(=O)CS/C2=N\c2csc(-c3ccc(Cl)cc3)c2)cc1 | 29.2 | – | – | > 50 | – | – | – | – | – | – | –
8 | COc1cccc(N2C(=O)CS/C2=N\c2csc(-c3ccc(C)cc3)c2)c1 | > 50 | 41 | > 50 | > 50 | > 50 | – | – | – | – | – | –
9 | O=C1CS/C(=N\c2csc(-c3ccc(Cl)cc3)c2)N1c1ccc(Cl)cc1 | 36.6 | – | > 50 | > 50 | – | – | – | – | – | – | –
10 | O=C1N/C(=N/c2csc(-c3ccc(Cl)cc3)c2)S/C1=C\c1ccc(O)cc1 | > 50 | – | – | > 50 | – | – | – | – | – | – | –
11 | CC(C)(C)c1cc(/N=C2/NC(=O)CS2)cs1 | > 50 | > 50 | > 50 | > 50 | > 50 | – | – | – | – | – | –
12 | O=C1CS/C(=N\c2csc(-c3ccccc3)c2)N1 | > 50 | > 50 | > 50 | > 50 | > 50 | – | – | – | – | – | –
13 | COc1cccc(N2C(=O)CS/C2=N\c2csc(-c3ccccc3)c2)c1 | 38.3 | – | – | – | – | – | – | – | – | – | –
14 | O=C1CS/C(=N\c2csc(-c3ccc(Cl)cc3)c2)N1c1cccc2ccccc12 | > 50 | – | 19.5 | > 50 | – | – | – | – | – | – | –
15 | O=C1CS/C(=N\c2csc(-c3ccc(Cl)cc3)c2)N1 | 17.1 | > 50 | > 50 | > 50 | > 50 | – | – | – | – | – | –
16 | COc1ccc(N2C(=O)CS/C2=N\c2csc(-c3ccc(Cl)cc3)c2)cc1OC | 14.1 | 49.8 | > 50 | 18.7 | 46.9 | – | – | – | – | – | –
17 | O=C1N/C(=N/c2csc(-c3ccc(Cl)cc3)c2)S/C1=C\c1ccc(Cl)cc1 | 2.8 | 11.6 | 4.6 | 6.7 | 6.4 | 25 | – | – | – | – | –
18 | COc1cccc(N2C(=O)CS/C2=N\c2csc(-c3cccc4ccccc34)c2)c1 | > 50 | – | – | > 50 | – | – | – | – | – | – | –
19 | O=C1N/C(=N/c2csc(-c3ccc(Cl)cc3)c2)S/C1=C\c1ccccn1 | 11.5 | 21.6 | > 50 | 30.2 | 10.9 | 40 | inactive | Active | – | – | –
20 | Cc1ccc(/C=C2\S/C(=N\c3nc(-c4ccc(Cl)cc4)cs3)NC2=O)cc1 | 0.5 | 0.5 | 0.89 | 0.4 | 0.8 | <25 | – | – | 40 | – | –
21 | Cc1ccc(-c2cc(/N=C3/NC(=O)CS3)cs2)cc1 | > 50 | > 50 | > 50 | > 50 | > 50 | – | – | – | – | – | –
22 | O=C1N/C(=N/c2csc(-c3ccc(Cl)cc3)c2)S/C1=C\c1ccccc1 | 10.5 | 11.2 | > 50 | > 50 | 18 | – | inactive | Active | – | – | –
23 | COc1cccc(N2C(=O)CS/C2=N\c2csc(-c3ccc(Cl)cc3)c2)c1 | 24.6 | > 50 | 33 | > 50 | > 50 | – | – | – | – | – | –
24 | COc1ccc(-c2cc(/N=C3\SCC(=O)N3c3cccc(OC)c3)cs2)cc1 | 11.7 | 2.7 | 3.5 | 1.9 | 2.7 | 50 | inactive | – | – | Active | –
25 | CCCCCC/C=C1\S/C(=N\c2csc(-c3ccc(Cl)cc3)c2)NC1=O | 33.5 | – | – | > 50 | – | – | – | – | – | – | –
26 | O=C1CS/C(=N\c2nc(-c3ccc(Cl)cc3)cs2)N1 | 8.9 | 23.8 | > 50 | > 50 | > 50 | – | – | – | – | – | –
27 | O=C1N/C(=N/c2nc(-c3ccc(Cl)cc3)cs2)S/C1=C\c1ccc2ccccc2c1 | 1.8 | 1.2 | 20.3 | 0.3 | 0.9 | <25 | – | – | – | – | <5
28 | O=C1N/C(=N/c2csc(-c3ccc(Cl)cc3)c2)S/C1=C\c1ccc(F)cc1 | 4.1 | 7.4 | 8.7 | > 50 | – | 25 | – | – | – | – | –
29 | O=C1CS/C(=N\c2c[se]c(-c3ccc(Cl)cc3)c2)N1 | > 50 | – | > 50 | > 50 | – | – | – | – | – | – | –
30 | O=C1CS/C(=N\c2csc(-c3cccc4ccccc34)c2)N1 | > 50 | > 50 | > 50 | > 50 | > 50 | – | – | – | – | – | –

From ChEMBL document CHEMBL3414496, “Synthesis and biological evaluation of novel 2-heteroarylimino-1,3-thiazolidin-4-ones as potential anti-tumor agents” (Eur J Med Chem, 2015)
